# Results from ChEMBL document CHEMBL1133012, “QSAR based on biological microcalorimetry” (J Med Chem, 2000).
# Key:
# Escherichia coli [1] = experiment: Potency against Escherichia coli was determined microcalorimetrically at the dose of 2.619 uMol/L; type: functional, organism-based
# Escherichia coli [2] = experiment: Normal diffusion coefficient in water for Escherichia coli; type: ADME, organism-based; design: unit not given here
# In short: (§1)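 Partition coefficient by Taylor-Aris diffusion in the same cells as the screen. Cells from a liquid-nitrogen ampule were put in 25 mL 1/4 Ringer's solution; 15 mL of this was diluted with a further 24 mL 1/4 Ringer's. Water bath held at 298.15 K. Carrier pumped at least 10 min or to stable baseline before first injection. Retention time and half-height peak width taken from dispersion curve. At least two replicates per solute.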
# Escherichia coli [3] = experiment: Observed diffusion coefficient in organic solvent for Escherichia coli; type: ADME, organism-based; design: unit not given here; in short: as §1
# [4] = Partition coefficient was obtained using Taylor-Aris diffusion process.; type: ADME; settings: E. coli cells; in short: as §1
Compound,DW (Escherichia coli [2]),Dobs (Escherichia coli [3]),logP [4],Log D50 (Escherichia coli [1])
CC(C)(C)c1ccc(C(=O)NNC(=O)c2ccccc2)cc1,17.5,15.1,-0.799,3.21
COc1ccc(C(=O)NNC(=O)c2ccccc2)cc1,9.86,8.98,-1,2.6
O=C(NNC(=O)c1ccc([N+](=O)[O-])cc1)c1ccccc1,10.879,10.15,-1.14,2.38
O=C(NNC(=O)c1ccc(Br)cc1)c1ccccc1,13.47,11.9,-0.879,2.73
CCCCCc1ccc(C(=O)NNC(=O)c2ccccc2)cc1,21.15,17.3,-0.652,3.05

# Now from value to compound, other results behind:
DW (Escherichia coli [2]),Dobs (Escherichia coli [3]),logP [4],Compound,Log D50 (Escherichia coli [1])
9.94,9.2,-1.09,O=C(NNC(=O)c1ccccc1)c1ccccc1,2.28
12.24,11.02,-0.956,Cc1ccc(C(=O)NNC(=O)c2ccccc2)cc1,2.54
16.98,14.6,-0.787,O=C(NNC(=O)c1ccc(-c2ccccc2)cc1)c1ccccc1,3.24
